# Experiments:
# Amaranthus = assay: Cytokinin activity in cotyledons assessed as dark induction of betacyanin synthesis at 100 uM relative to 6-benzylaminopurine; format: functional
# Triticum aestivum = assay: Cytokinin activity in wheat leaf assessed as stimulation of retention of chlorophyll in excised leaves at 0.1 mM relative to 6-benzylaminopurine; format: functional
# MCF7 = assay: Cytotoxicity against human MCF7 cells after 72 hrs by Calcein AM assay; format: ADME, cell-based; settings: MCF7, 72 h
# BJ = assay: Cytotoxicity against human BJ cells after 72 hrs by MTT assay; format: ADME, cell-based
# Nicotiana tabacum [1] = assay: Cytokinin activity in tobacco callus assessed as stimulation of callus growth at 100 uM relative to 6-benzylaminopurine; format: functional
# Method in brief: (§1)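 Compounds dissolved in DMSO, diluted with water to 5 × 10^-2 M stock, then diluted in medium to 10^-8 to 10^-4 M. Final DMSO ≤0.2%; solvent control 0.2% DMSO. Readout was cytokinin-dependent tobacco callus growth. Activity is expressed relative to 10^-6 M BAP (=100%) at each compound's optimal concentration. Five replicates per concentration; whole test run at least twice.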
# K562 = assay: Cytotoxicity against human K562 cells after 72 hrs by Calcein AM assay; format: ADME, cell-based; settings: K562, 72 h
# Nicotiana tabacum [2] = assay: Cytokinin activity in tobacco callus assessed as stimulation of callus growth at 1 uM relative to 6-benzylaminopurine; format: functional
# Nicotiana tabacum [3] = assay: Cytokinin activity in tobacco callus assessed as stimulation of callus growth at 10 uM relative to 6-benzylaminopurine; format: functional; method in brief: as §1
# [4] = Stability assessed as compound peak area at pH 4 after 24 hrs by HPLC-PDA method; format: physicochemical; settings: read-out: Stability
# Method in brief: (§2)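 10^-2 M methanol solution diluted to 10^-4 M in McIlvaine buffer at pH 3, 4, 5, 6 or 7, then incubated at 25 °C. Direct injection onto reversed-phase C18 after 1 h and again after 24 h. Methanol/15 mM formic acid (pH 4, ammonium) gradient at 0.3 mL/min, PDA at 270 nm. Parent and released free base (m-topolin) reported as peak area %.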
# [5] = Stability assessed as free base release at pH 6 after 1 hr by HPLC-PDA method; format: physicochemical; settings: pH 6, 1 h; method in brief: as §2
# [6] = Stability assessed as compound peak area at pH 3 after 24 hrs by HPLC-PDA method; format: physicochemical; settings: read-out: Stability; method in brief: as §2
# [7] = Stability assessed as free base release at pH 7 after 1 hr by HPLC-PDA method; format: physicochemical; settings: pH 7, 1 h; method in brief: as §2
# [8] = Stability assessed as compound peak area at pH 7 after 1 hr by HPLC-PDA method; format: physicochemical; settings: read-out: Stability; method in brief: as §2
# [9] = Stability assessed as compound peak area at pH 6 after 1 hr by HPLC-PDA method; format: physicochemical; settings: read-out: Stability; method in brief: as §2
# [10] = Stability assessed as free base release at pH 5 after 1 hr by HPLC-PDA method; format: physicochemical; settings: pH 5, 1 h; method in brief: as §2
# [11] = Stability assessed as free base release at pH 3 after 24 hr by HPLC-PDA method; format: physicochemical; settings: pH 3, 24 h; method in brief: as §2
# [12] = Stability assessed as compound peak area at pH 3 after 1 hr by HPLC-PDA method; format: physicochemical; settings: read-out: Stability; method in brief: as §2
# [13] = Stability assessed as free base release at pH 5 after 24 hr by HPLC-PDA method; format: physicochemical; settings: pH 5, 24 h; method in brief: as §2
# [14] = Stability assessed as compound peak area at pH 6 after 24 hrs by HPLC-PDA method; format: physicochemical; settings: read-out: Stability; method in brief: as §2
# [15] = Stability assessed as free base release at pH 3 after 1 hr by HPLC-PDA method; format: physicochemical; settings: pH 3, 1 h; method in brief: as §2
# [16] = Stability assessed as compound peak area at pH 5 after 1 hr by HPLC-PDA method; format: physicochemical; settings: read-out: Stability; method in brief: as §2
# [17] = Stability assessed as free base release at pH 4 after 24 hr by HPLC-PDA method; format: physicochemical; settings: pH 4, 24 h; method in brief: as §2
# [18] = Stability assessed as free base release at pH 6 after 24 hr by HPLC-PDA method; format: physicochemical; settings: pH 6, 24 h; method in brief: as §2
# [19] = Stability assessed as compound peak area at pH 4 after 1 hr by HPLC-PDA method; format: physicochemical; settings: read-out: Stability; method in brief: as §2
# [20] = Stability assessed as compound peak area at pH 7 after 24 hrs by HPLC-PDA method; format: physicochemical; settings: read-out: Stability; method in brief: as §2
# [21] = Stability assessed as compound peak area at pH 5 after 24 hrs by HPLC-PDA method; format: physicochemical; settings: read-out: Stability; method in brief: as §2
# [22] = Stability assessed as free base release at pH 4 after 1 hr by HPLC-PDA method; format: physicochemical; settings: pH 4, 1 h; method in brief: as §2
# [23] = Stability assessed as free base release at pH 7 after 24 hr by HPLC-PDA method; format: physicochemical; settings: pH 7, 24 h; method in brief: as §2
structure (smiles),measurement,setting,value
COc1cccc(OC)c1CNc1ncnc2c1ncn2C1CCCCO1 (stereo not drawn),Activity,Amaranthus,13%
same,Activity,Triticum aestivum,14%
same,IC50,MCF7,> 100 µM
same,IC50,BJ,> 100 µM
same,Activity,Nicotiana tabacum [1],57%
same,IC50,K562,10.3 µM
COc1ccccc1CNc1ncnc2c1ncn2C1CCCCO1 (stereo not drawn),Activity,Amaranthus,84%
same,Activity,Triticum aestivum,104%
same,Activity,Nicotiana tabacum [2],93%
same,IC50,MCF7,> 100 µM
same,IC50,BJ,> 100 µM
same,IC50,K562,97 µM
COc1ccc(CNc2ncnc3c2ncn3C2CCCCO2)c(OC)c1 (stereo not drawn),Activity,Amaranthus,9%
same,Activity,Triticum aestivum,25%
same,IC50,MCF7,> 25 µM
same,IC50,BJ,> 25 µM
same,IC50,K562,> 25 µM
COc1ccc(OC)c(CNc2ncnc3c2ncn3C2CCCCO2)c1 (stereo not drawn),Activity,Amaranthus,28%
same,Activity,Nicotiana tabacum [3],42%
same,Activity,Triticum aestivum,19%
same,IC50,MCF7,25.4 µM
same,IC50,BJ,> 100 µM
same,IC50,K562,16.5 µM
c1ccc(CNc2ncnc3c2ncn3C2CCCCO2)cc1 (stereo not drawn),Activity,Amaranthus,114%
same,Activity,Triticum aestivum,104%
same,Activity,Nicotiana tabacum [2],102%
same,IC50,MCF7,> 100 µM
same,IC50,BJ,> 100 µM
same,IC50,K562,> 100 µM
Oc1ccc(CNc2ncnc3c2ncn3C2CCCCO2)cc1 (stereo not drawn),Activity,Amaranthus,34%
same,Activity,Nicotiana tabacum [3],20%
same,Activity,Triticum aestivum,4%
same,IC50,MCF7,> 100 µM
same,IC50,BJ,> 100 µM
same,IC50,K562,> 100 µM
COc1cccc(CNc2ncnc3c2ncn3C2CCCCO2)c1 (stereo not drawn),Activity,Amaranthus,76%
same,Activity,Triticum aestivum,72%
same,Activity,Nicotiana tabacum [2],90%
same,IC50,MCF7,97 µM
same,IC50,BJ,> 100 µM
same,IC50,K562,61 µM
COc1cccc(CNc2ncnc3c2ncn3C2CCCCO2)c1O (stereo not drawn),Activity,Amaranthus,18%
same,IC50,MCF7,> 100 µM
same,IC50,BJ,> 100 µM
same,Activity,Nicotiana tabacum [1],12%
same,IC50,K562,> 100 µM
Oc1cccc(CNc2ncnc3c2ncn3C2CCCO2)c1 (stereo not drawn),Activity,Amaranthus,82%
same,remaining at 24 h,[4],37.5%
same,Activity,Triticum aestivum,131%
same,Activity,[5],0.4%
same,remaining at 24 h,[6],0.3%
same,Activity,[7],0.3%
same,remaining at 1 h,[8],99.7%
same,Activity,Nicotiana tabacum [2],87%
same,remaining at 1 h,[9],99.6%
same,IC50,MCF7,> 100 µM
same,Activity,[10],0.5%
same,Activity,[11],99.7%
same,remaining at 1 h,[12],63.8%
same,Activity,[13],9.2%
same,remaining at 24 h,[14],99.4%
same,Activity,[15],36.2%
same,IC50,BJ,> 100 µM
same,remaining at 1 h,[16],99.5%
same,Activity,[17],62.5%
same,Activity,[18],0.6%
same,IC50,K562,> 100 µM
same,remaining at 1 h,[19],97.2%
same,remaining at 24 h,[20],99.7%
same,remaining at 24 h,[21],90.8%
same,Activity,[22],2.8%
same,Activity,[23],0.3%
COc1cc(OC)c(OC)cc1CNc1ncnc2c1ncn2C1CCCCO1 (stereo not drawn),Activity,Amaranthus,3%
same,IC50,MCF7,> 100 µM
same,IC50,BJ,> 100 µM
same,Activity,Nicotiana tabacum [1],11%
same,IC50,K562,> 100 µM
COc1cc(CNc2ncnc3c2ncn3C2CCCO2)cc(OC)c1 (stereo not drawn),Activity,Amaranthus,18%
same,Activity,Triticum aestivum,8%
same,IC50,MCF7,> 100 µM
same,IC50,BJ,> 100 µM
same,Activity,Nicotiana tabacum [1],14%
same,IC50,K562,> 100 µM
COc1cc(CNc2ncnc3c2ncn3C2CCCO2)ccc1O (stereo not drawn),Activity,Amaranthus,17%
same,Activity,Triticum aestivum,4%
same,IC50,MCF7,> 100 µM
same,IC50,BJ,> 100 µM
same,Activity,Nicotiana tabacum [1],13%
same,IC50,K562,> 100 µM
COc1ccc(CNc2ncnc3c2ncn3C2CCCO2)c(OC)c1OC (stereo not drawn),Activity,Amaranthus,15%
same,Activity,Triticum aestivum,9%
same,IC50,MCF7,> 100 µM
same,IC50,BJ,> 100 µM
same,Activity,Nicotiana tabacum [1],7%
same,IC50,K562,> 100 µM
COc1ccc(OC)c(CNc2ncnc3c2ncn3C2CCCO2)c1 (stereo not drawn),Activity,Amaranthus,41%
same,Activity,Nicotiana tabacum [3],61%
same,Activity,Triticum aestivum,41%
same,IC50,MCF7,> 50 µM
same,IC50,BJ,> 50 µM
same,IC50,K562,> 50 µM
COc1cc(OC)c(OC)cc1CNc1ncnc2c1ncn2C1CCCO1 (stereo not drawn),Activity,Amaranthus,14%
same,Activity,Triticum aestivum,9%
same,IC50,MCF7,> 100 µM
same,IC50,BJ,> 100 µM
same,Activity,Nicotiana tabacum [1],14%
same,IC50,K562,> 100 µM
COc1cc(CNc2ncnc3c2ncn3C2CCCO2)cc(OC)c1OC (stereo not drawn),Activity,Amaranthus,17%
same,Activity,Triticum aestivum,10%
same,IC50,MCF7,> 100 µM
same,IC50,BJ,> 100 µM
same,Activity,Nicotiana tabacum [1],4%
same,IC50,K562,> 100 µM
COc1cc(CNc2ncnc3c2ncn3C2CCCCO2)cc(OC)c1 (stereo not drawn),Activity,Amaranthus,9%
same,Activity,Triticum aestivum,7%
same,IC50,MCF7,> 100 µM
same,IC50,BJ,> 100 µM
same,IC50,K562,> 100 µM

# From ChEMBL document CHEMBL1153925, “Synthesis, characterization and biological activity of ring-substituted 6-benzylamino-9-tetrahydropyran-2-yl and 9-tetrahydrofuran-2-ylpurine derivatives” (Bioorg Med Chem, 2009)
